In the EternaBench riboswitch data:

Test system: MS2 coat protein
Experiment: apparent Kd, MS2 coat protein; higher = weaker binding; RNA-MaP array; FMN 200 µM where present
Method in brief: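 Designs on Illumina sequencing-chip clusters, transcribed by stalled E. coli RNA polymerase, were exposed to SNAP-549-labelled MS2 coat protein in doubling steps from 0.7 or 1.5 nM up to 3 µM, without and then with constant ligand. The buffer held 100 mM Tris-HCl pH 7.5, 80 mM KCl, 4 mM MgCl2, BSA, DTT, yeast tRNA and Tween-20. Apparent Kd values are medians of filtered per-cluster binding-curve fits to green signal normalised to red-channel RNA signal and control-cluster median Fmax.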

[1] = designed as: OFF switch for flavin mononucleotide, no ligand
[2] = ligand present: flavin mononucleotide, designed as: OFF switch for flavin mononucleotide
[3] = designed as: ON switch for flavin mononucleotide, no ligand
[4] = ligand present: flavin mononucleotide, designed as: ON switch for flavin mononucleotide

Row | Sequence | apparent Kd [1] [nM] | apparent Kd [2] [nM] | apparent Kd [3] [nM] | apparent Kd [4] [nM]
1 | CGAGUGUGAGGAUAUCCAGCCGGUGGGAUUACGUCGACGCUGGAGAAGGCACAUGAGGAUCACCCAUGUGGACA | 111 | 234 |  | 
2 | CUUCUGUGAGGAUAUGUUAGCUCCCAGCAAGUCGCUGAGAGACAGAAGGCACAUGAGGAUCACCCAUGUGGGCG | 35.1 | 177 |  | 
3 | AGGUAAGAGUUAAUUGUGACGGUGAGAAGGCAAAAGGUUGUGAUUAACAUGAGGAUCACCCAUGUUGAGGAUAUCACCACCUUC | 6.95 | 8.81 |  | 
4 | CUAUCGCAAGGAUAUACAUGAGGAUCACCCAUGUGGAAGAAUGGCCCAAAUCUAACAUGUAGAAGGUGCUAAAA | 40.6 | 64.9 |  | 
5 | GUAGCUAUCGGAGGAUAUUCAUACCGGAAACGGACAUGAGGAUCACCCAUGUGGCGAAAGUCUUGGGAGAAGGCCGAUAGCUAC |  |  | 75.5 | 6.28
6 | UGUACAUUAUUAAGUAAUUAGGCGAAGGAUAUAUAACAUGAGGAUCACCCAUGUACUAAAUUGAAGUAGAAGGUUGAGCAUUUC |  |  | 16.2 | 13.7
7 | UAAUAAAGUGUGAGGAUAUGCUGGUCCUUGGAUCAGCAGAAGGCACAUGAGGAUCACCCAUGUAAUAUAUAAAU | 97.2 | 292 |  | 
8 | CUACCUUAUGAGAAGGCGGUCAUGAAACAUGAUCGAGGAUAUCAUGUAAACAUGAGGAUCACCCAUGUAUGGGUAUUAUGGUAU |  |  | 146 | 26.4
9 | UGGUACUAGGGAGGAUAUGGGAAGAUACAUGAGGAUCACCCAUGUUUAAGAAUGCCGAGAGGGAACUAGAAGGCCCUAGUACCU |  |  |  | 14.5
10 | GUCAGCUCGUGAGGAUAUACAACACUGCUUCGUCAGUGUAUUAAGAUCACAUGAGGAUCACCCAUGUAGAAGGCACGAGCUGAU | 12.2 | 211 |  | 
11 | UCUGAUUGGUGAGGAUAUACAUAAUUUAUGACUGUAGAAGGCACAAACCUCAAGACAUGAGGAUCACCCAUGUGGUAUUUAGAU | 348 | 506 |  | 
12 | UUCAGCUCGUCAGGAUAUACGUCACUGCGUCAGCAGUGUGGUAAGAUCACAUGAGGAUCACCCAUGUAGAAGGGACGAGCUGAU | 13.7 | 235 |  | 
13 | CGUCUGUGAGGAUAUGGUAUCGUUUACAUGAGGAUCACCCAUGUUUCAUGGGACUAGAGACUAGAAGGUACUGACG | 1310 | 870 |  | 
14 | AGAUAACACCAGAAGGACAUGAGGAUCACCCAUGUAGGAUAUGGGCAUCACUCGAGAAAGAAAAGACCAAAUGUACACGCGGUC |  |  | 91.7 | 9.27
15 | CCUCCAUCAUGAGGAUAUGGCACCUUAUUGGUGCCAGAAGGCAUGUCUUUUGACAUGAGGAUCACCCAUGUAAUAAAUUGGAGG |  |  | 1280 | 127
16 | AUACAUGAGGAUCACCCAUGUUACUGGGUCUUUUUAGAACGUAGAAGGAUGUUUUUAUAAAUAACAUAGGAUAUACAAUAUUGU | 59.6 | 49.9 |  | 
17 | UCCGGAGUAGGAUAUACGGUGUAAUGACACGGCGUCGAUCAACAUGAGGAUCACCCAUGUAGAAGGACUGCGUC | 14.4 | 15.9 |  | 
18 | CCGGAAAUAGAGGAUAUAGUACUGGAUACAGUACUAGAAGGCUAUACAUGAGGAUCACCCAUGUGUCCUACCGG | 16 | 32.4 |  | 
19 | UUGAAGCUCACAGGAUAUCAGUAUGCACGAUCUAGCGCAUUAAUGAACUGCUGAGAAGGGUGAGACAUGAGGAUCACCCAUGUA |  |  | 593 | 209
20 | GUGUAGACAGGAUAUGCUUUGAGCAUAUGAGAGUAUGCUCUACAUGAGGAUCACCCAUGUAGAAGGGUCUACAC | 11.9 | 12.5 |  | 
21 | GGUGCAUAUGAGAAGGUGAUCAUGAAACAUGAUCGAGGAUAUCAUGUAAACAUGAGGAUCACCCAUGUAUGGGAAUAUUGCACC |  |  | 46.2 | 117
22 | AUAUGAUUAAGAGGAUAUAUACAACAUGAGGAUCACCCAUGUACCCAUGUAGUAGAAGGUUUGUUUUUAUAUAAUAAUAUAAUU |  |  | 74.8 | 52.1
23 | UUAUCUAUGUAAGGAUAUAGAUGAUAUACGCAUCCGACAUGAGGAUCACCCAUGUUAUAUUUUGUCUAGAAGGUACAUUGUCGG |  |  | 204 | 179
24 | UUUGUACAUGAGGAUCACCCAUGUCAGGAUAUGUCAUCGCCGUCCGACGGCCGGCGUCACAGAAGGGACAUGCA | 27.8 | 78.1 |  | 

Row | Sequence | apparent Kd [1] [nM] | apparent Kd [2] [nM] | apparent Kd [3] [nM] | apparent Kd [4] [nM]
25 | CUGAAUCUAGGAUAUUGUACUGCUGACAUGAGGAUCACCCAUGUAUGUUAACUCGGCCGUCGAGAAGGAGAACAUA | 36.1 | 27.6 |  | 
26 | UUAAUAGUAGGAUAUACAUGAGGAUCACCCAUGUAGCAACUACACAAAGGAACCUGAUGUAGAAGGACUCCCAA | 14.4 | 14.5 |  | 
27 | UUACUAUUGGAGAAGGCUCGAUAAUAUAUAAUGGGAGGAUAUCCAACAUGAGGAUCACCCAUGUUUCACCCAUAUGAGGAUCAC | 12.6 | 13.2 |  | 
28 | UUCAACGAUGAAGGAUAUGUAUAAACAUGAGGACAUGAGGAUCACCCAUGUUGAUCACCCAUGUAGCAGAAGGUCAACAUGAGG |  |  | 360 | 142
29 | UUUCAGCUCACAUGAGGAUCACCCAUGUCGGUUCGCCCGGACAGAAGGCACCCAUGACAAUGCGGUGAGGAUAUGUCAGCAAGG |  |  | 193 | 19.3
30 | UUAAAUCAUGUAGGAUAUCCGAUGCGAAGCGUUGGAGAAGGACAUGAGGAUCACCCAUGUUCUAGCGUCUGAGUACAGAUGCAA | 30.6 | 140 |  | 
31 | UCUCGUGUUCAGAAGGGCAAUCAACGAACAUGAGGAUCACCCAUGUUCUGCAGGAUAUGAACGGGUGGGAGCCCUGCGAAGGGC |  |  | 104 | 15
32 | CAUGUCCUCACAGGAUAUGCUGGACUUUGUCCAGCAGAAGGGUGAUAACAUGAGGAUCACCCAUGUGGACAUGAUAUAUUUAAU |  |  | 111 | 568
33 | CGAUGACAAAGUCAUCGAUAACGAACAUGAGGAUCACCCAUGUAGGAUAUGCUACUCAAAGAGUAGCAGAAGGACAUGUGUCUU | 31.7 | 154 |  | 
34 | CGCUAAGAGAACGAUACGAAUAGACAUGAGGAUCACCCAUGUAGAAGGACAACGGAAUAAACGUUGUAGGAUAUACAUUUAGCG | 17.4 | 45.3 |  | 
35 | UUUUAACAUGAGGAUCACCCAUGUGAGGAUAUCGAAAUUUAUAUUUAUAUUAAUUAUACGAGAAGGCACAUUUU | 79.2 | 104 |  | 
36 | GAUUUUUCUGAGGAUAUUGCAUCACCCGAUCUAUAAGAAGGCAGAACAUGAGGAUCACCCAUGUGGGUUUCUAG | 22.1 | 45.6 |  | 
37 | UUGUUUUGAAAUUAACAUGAGGAUCACCCAUGUCUUGACACAGAGGAUAUACAUGAAUGUAGGUAGUAGAAGGCUGUUUAGUGU |  |  | 79.5 | 60
38 | UUUUAGUCAGGAUAUACAUUUUUUUAAUUAUUUAUAAUAUUACAUGAGGAUCACCCAUGUAGAAGGGACAUUUU | 28.6 | 26.2 |  | 
39 | CCGGAAGUACAGGAUAUCGUAUCGGAUACGAUACGAGAAGGGUAUACAUGAGGAUCACCCAUGUGUCCUACCGG | 29.3 | 31.5 |  | 
40 | GUAGCUAUCGGAGGAUAUCCUUAGCGGAAACGCACAUGAGGAUCACCCAUGUAAAUAAAUAAUUGGGAGAAGGCCGAUAGCUAC |  |  | 107 | 16.8
41 | GCCAUCACAUGAGGAUAUGCUCGGGUUUCCCGAGCAGAAGGCAUGUCAUAAGACAUGAGGAUCACCCAUGUAGGUAAGAUGGCA |  |  | 292 | 13.6
42 | UGCGCUCGGGUGAGGAUAUUAGGACUACAAUUGUAUGAGAAGGCACAUGAGGAUCACCCAUGUGGGUGAGCGCC | 922 | 420 |  | 
43 | UUGUUGUGUGGAGGAUAUACACUAAUUGUUAGCGUAGAAGGCCACAUGAGGAUCACCCAUGUCCGGGUUACUGCCUAAGGAGUG | 548 | 99.5 |  | 
44 | UAUUUAUAGCAAGGAUAUGAUUAUUAUUAUUUAUCAGAAGGUGCACAUGAGGAUCACCCAUGUUUUAUAAUUUGUAAUUUAAUU | 55.6 | 21.8 |  | 
45 | UUUUUAUUUGAAGGAUAUACUUAACAUGAGGAUCACCCAUGUGGUGUUGUGAGUGAGUGAGUUUAGUAGAAGGUCAAUUAUUUU | 373 | 703 |  | 
46 | UGUGCCUCGAGAGGAUAUAACAUGAGGAUCACCCAUGUAACAGAGGUGGAAACACCUCUGAAAUGUUAGAAGGCUCGAGGCACA | 46.6 | 57 |  | 
47 | AGCUGUGGCCGAGGAUAUCUAUCCCAAAUAACCGAAAUAUAAUCGGACAUGAGGAUCACCCAUGUAGAGAAGGCGGUCUCAGCA |  | 35.1 |  | 
48 | AAAAGUUGGUAAGGAUAUCCCACAUUAUUCUGACCCGUGCAAGCUACAUGAGGAUCACCCAUGUGGGAGAAGGUGCGUUAAAGA | 54.7 | 64.6 |  | 
